Compound activity as filed in PubChem BioAssay.
Shown is part of a subset that was picked to be rich in hits.
HSF-1 act: HSF-1 activators, primary screen, NIH3T3-HGL cells, MG132 stress, luminescence, single point | activation, % at 9 µM | 300,000 compounds, 1.7% hits | NIH3T3-HGL HSF-1 luciferase reporter, 8 h; 100% = twice DMSO control signal;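 active = mean replicate activation of at least 50% with a set share of replicates each reaching 50%; inconclusive = only one of those two conditions met; inactive = mean below 50% and too few replicates reaching it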
Lmaj promast: Leishmania major promastigote growth inhibition, primary screen. Leishmania major promastigotes, resazurin fluorescence viability. inhibition, % at 10 µM. 200,000 compounds, 9% hits. AID 1063, 2008; in the data active = inhibition above about 50%;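 also: promastigotes grown with compound for 44 hours at 28 °C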
HSF1 inh: HSF1 inhibitors in luciferase reporter cells, primary screen, cell-based, NIH3T3, luminescence; NIH3T3-HGL HSE-luciferase, MG132-induced, luminescence 8 h; active compounds read low; activity change, negative = inhibition, % at 7.5 µM (by protocol); 300,000 compounds, 0.77% hits; AID 2098, 2009;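 active = more than half of replicate wells show activity change below -50%, luminescence cut by over half; inconclusive = some wells, but at most half, below -50%; inactive = no replicate well below -50%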;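 also: luciferase reports HSF-1 transcriptional activity via heat shock element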
Hsp70 activator: Hsp70 transcriptional activators, primary screen, cell-based, HeLa, Hsp70 promoter luciferase, luminescence, 10 µM; HeLa Hsp70 promoter luciferase reporter; scaled: vehicle 0, proteasome-inhibitor control 100%; activation, % at 10 µM; 200,000 compounds, 0.04% hits; AID 1203, 2008;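 active = activation above the mean across all tested compounds plus 3 SD, cutoff set per campaign, cut at about 5.5% in these data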
T cruzi repl: inhibitors of intracellular T. cruzi growth, primary screen, luminescence, NIH3T3 host cells; 300,000 compounds, 1.4% hits; AID 1885, 2009; T. cruzi beta-gal in NIH3T3, 90 h; inhibition, % (no concentration beside the values);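 active = mean inhibition across valid replicates above about 55%, limit read from the data; inconclusive = mean below that limit but half or more replicates reach it; inactive = mean below it, under half of replicates reach it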;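 also: signal also drops with host cell toxicity which is not excluded here; higher percent means less beta-gal luminescence so fewer parasites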
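Read-out: Parasite load inhibition, % | Test system: Mouse NIH/3T3 fibroblasts infected with β-gal-expressing T. cruzi Tulahuen C4 | Amount: 5,000 cells/well | Medium: DMEM, 2% fetal bovine serum | Signal: GalScreen β-gal luminescence, detergent lysis, 60 min | Timing: 3 h attach, ≥90 h co-culture | Also added: Tulahuen C4 trypomastigotes, 5000/well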
L major 1uM: Leishmania major promastigote growth inhibition, confirmation, 1 µM repeat of primary hits | 1,100 compounds, 13% hits | AID 1258, 2008 | inhibition, % at 1 µM | L. major promastigote growth, resazurin fluorescence, 48 h | shares compounds with Lmaj promast;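 active = inhibition above about 50% in both repeat tests, limit read from the data; inconclusive = one repeat under the set limit, the other over it; inactive = both repeats under the set limit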
Of the large screens only hits and unclear results are named; the others gave an inactive call (follow-up assays come after a bar, where shown).

O=c1[nH]c(=S)[nH]c(O)c1N=Nc1ccc2c(c1)OCCO2	HSF-1 act 73 (no result: Lmaj promast, Hsp70 activator)
O=C1C2CCN(CC2)[C@@H]1Cc1ccc2ccccc2c1O	Lmaj promast 99.2
CN(C)C(=O)Oc1ccc2nnc3ccnn3c2c1	none (no result: Lmaj promast, Hsp70 activator)
COc1ccc(CNCCc2ccc(Cl)cc2)c(OC)c1OC	T cruzi repl 64 (no result: Lmaj promast, Hsp70 activator)
CC(C)Nc1ccc(Nc2ccccc2)cc1	T cruzi repl 56.1 (no result: Lmaj promast, Hsp70 activator)
CC12CN3CN(C1)CC(C)(C3)C2=NO	none
COC(=O)[C@@H]1[C@@H](C(=O)OC)C2(c3ccccc3-c3ccccc32)N(c2ccc(Cl)cc2)N1C#N	Lmaj promast 74.2, HSF1 inh -95.8, T cruzi repl 55.8 | L major 1uM 57.1
OC1(c2cccnc2)CC2CCC(C1)N2Cc1nnnn1Cc1ccccc1 (stereo unspecified)	none
CCOc1ccc([N+](=O)[O-])cc1CNCCc1ccccc1	Lmaj promast 96
CCOc1ccc(Cl)cc1CNCCc1ccccc1F	none (no result: HSF-1 act, Lmaj promast, HSF1 inh, Hsp70 activator)
O=C1Nc2ccccc2/C1=C/c1cnc[nH]1	HSF-1 act 66, Lmaj promast 98
O=P(Nc1cccnc1)(Oc1ccccc1)Oc1ccccc1	Lmaj promast 93.2 | L major 1uM inactive
CC(C)(C)C(=O)OC[N+](C)(C)CCOC(=O)C(O)(c1ccccc1)C1CCCC1 (stereo unspecified)	none
CC(=O)N1CCCSC1=Nc1ccccc1	Lmaj promast 70
CC(C)n1c(=O)c(C=Nc2cccc([N+](=O)[O-])c2)c(O)n(CCc2ccccc2)c1=O	none
Cc1ccc(C(C)C)c(OCC(=O)N2CCN(Cc3nc4cc([N+](=O)[O-])ccc4n3C)CC2)c1	Lmaj promast 97
CC[C@@H]1C=CC=CC[C@H](C)[C@@H](O)[C@@H](C)C(=O)[C@H](C)[C@@H](O)[C@H](C)C(=O)[C@H](C)[C@@H](O)[C@H](C)C=CC(=O)O[C@H]2[C@@H](C)[C@@H](CC1)O[C@@]1(CC[C@@H](C)[C@@H](C[C@H](C)O)O1)[C@@H]2C	T cruzi repl inconclusive (no result: Lmaj promast, Hsp70 activator)
O=c1[nH]c(=S)n(CCC2=CCCCC2)c(O)c1/C=N/N1CCOCC1	none (no result: Lmaj promast, Hsp70 activator)
CCOc1ccc(CC2(CCc3ccncc3)C(=O)NC(=O)NC2=O)cc1	none
Cc1ccc(-c2nn(Cc3ccccc3)cc2C=O)cc1C	HSF-1 act 69.7, Lmaj promast 53.5 | L major 1uM inactive
O=c1[nH]c(=O)n(C2CCCCCC2)c(O)c1C=NCCCN1CCOCC1	Lmaj promast 88.5
Cn1cc2c([N+](=O)[O-])cc([N+](=O)[O-])cc2n1	Lmaj promast 99.7 (no result: HSF-1 act, HSF1 inh, T cruzi repl) | L major 1uM inactive
CCCCn1c(N)c(C(=O)NCCN2CCOCC2)c2nc3ccccc3nc21	none
COc1cc(CC2(CCc3ccncc3)C(=O)NC(=O)NC2=O)cc(OC)c1OC	none
C[C@H]1C[C@@H](C)C(=O)[C@@H]([C@H](O)CC2CC(=O)NC(=O)C2)C1	Lmaj promast 100.3, HSF1 inh -69.3, T cruzi repl 57.7 | L major 1uM 100.4
O=C(CN1C2CCC1CC(O)(c1cccnc1)C2)Nc1ccc2c(c1)OCO2 (stereo unspecified)	Lmaj promast 89.9
CCN(CC)c1ccc(CNCCc2ccc(F)cc2)cc1	Lmaj promast 96
COc1ccccc1CNCCc1ccc(F)cc1	none (no result: Lmaj promast, Hsp70 activator)
C1=C(c2c[nH]c3ccccc23)CCNC1	Lmaj promast 99.9, T cruzi repl inconclusive | L major 1uM inactive
CC(C)(C)n1cc(C(=O)c2ccccc2OCCCF)cn1	none (no result: Lmaj promast, Hsp70 activator)
O/N=C1\CCC2CN(C3CCCCC3)CC2C1 (stereo unspecified)	none
CCc1ccc(/C=C(/C#N)C(N)=S)cc1	Lmaj promast 50.1 | L major 1uM inactive
O=c1cccc2n1CC1CC2CN(CC(O)CN2CC3CC(C2)c2cccc(=O)n2C3)C1 (stereo unspecified)	none (no result: Lmaj promast, Hsp70 activator)
Cc1cccc(OCC(=O)N2CCN(Cc3ccncc3)CC2)c1	none
O=[N+]([O-])c1ccc(N2CCNCC2)cc1N1CCCCC1	Lmaj promast 75.8
C[C@@]1(CO)[C@H](O)CC[C@@]2(C)[C@H]1CC[C@H]1C[C@@H]3C[C@@]12CC[C@]3(O)CO	Lmaj promast 99.9 | L major 1uM 95.1
NC(=O)CN1C2CCC1CC(NC(=O)C1CC1)C2 (stereo unspecified)	none
CCCN(CC#CCOc1ccc(OC)cc1)CCC	none
COc1ccccc1C1=NCc2nnc(C)n2-c2ccc(Cl)cc21	Lmaj promast 60.6 | L major 1uM inactive
O=C(CSC1c2ccccc2-c2ccccc21)N/N=C/c1ccc(C(=O)O)cc1	none
CC(C)N1CC=C(c2c[nH]c3ccccc23)CC1	none
CCC1(CC)C(=O)N(Cc2ccccc2)C(=O)N(Cc2ccccc2)C1=O	Lmaj promast 81.9, T cruzi repl 61.4 | L major 1uM inconclusive
CC(=O)C1C2c3ccccc3O[C@@]1(C)N=c1s/c(=C/c3ccoc3)c(=O)n12 (stereo partly specified)	none (no result: HSF-1 act)
COc1ccc(C2=NCc3nnc(C)n3-c3ccc(Cl)cc32)cc1Cl	none
CN(C)C(=S)SSC(=S)N(C)C	Lmaj promast 100.6 | L major 1uM 99.4
CN1CCN(Cc2ccc3ccccc3c2)CC1	none (no result: Lmaj promast, Hsp70 activator)
Cc1ccc(-c2cc(-c3ccc(C)cc3)[n+](C)o2)cc1	Lmaj promast 100.2 | L major 1uM 98.6
CC(C)(O)[C@H]1O[C@H]2CC[C@@]3(C)[C@@](O)(CC[C@H]4Cc5c([nH]c6ccccc56)[C@@]43C)C2=CC1=O	Lmaj promast 94.3 | L major 1uM inactive
CCOc1cc(C2NCc3ccccc3-n3cccc32)ccc1O (stereo unspecified)	Lmaj promast 99.2 | L major 1uM inactive
CCOc1ccc(C(=O)OC2CC3CCC(C2)N3C)cc1 (stereo unspecified)	Lmaj promast 72
Cc1ccc(C(O)(c2ccc(C)c(C)c2)C2CN3CCC2CC3)cc1C (stereo unspecified)	none (no result: Lmaj promast, Hsp70 activator)
CN1C(=O)C(O)N=C(c2ccccc2)c2ccccc21 (stereo unspecified)	none (no result: Lmaj promast, Hsp70 activator)
CC(C)(C)n1cc(C(=O)c2ccc3ccccc3c2O)cn1	HSF1 inh -71.8
O=c1cccc2n1CC1CC2CN(c2nc(N3CCCCC3)nc(N3CCCCC3)n2)C1 (stereo unspecified)	HSF-1 act 58.4
COc1ccc(OC)c(N2C(=O)NC(=O)/C(=C\c3ccc([N+](=O)[O-])s3)C2=O)c1	Lmaj promast 100, HSF1 inh -63, T cruzi repl inconclusive
Cc1ccc(Cn2cc(C=O)c3ccccc32)cc1	none (no result: Lmaj promast, Hsp70 activator)
CN(C)CC1CCCCC1OC(=O)Cc1ccc(Cl)c([N+](=O)[O-])c1 (stereo unspecified)	none (no result: Lmaj promast, Hsp70 activator)
